# ChEMBL document CHEMBL4152262, “Design, synthesis and evaluation of novel multi-target-directed ligands for treatment of Alzheimer's disease based on coumarin and lipoic acid scaffolds” (Eur J Med Chem, 2018)
# Active and inactive are the calls of the source. The rule behind the calls is not given here.
# Key:
# [1] = tested on: PC-12; assay: Inhibition of H2O2-induced ROS generation in rat PC12 cells assessed as intracellular ROS level at 10 uM preincubated for 6 hrs followed by H2O2 addition measured after 18 hrs by DCFH-DA staining based fluorimetric method relative to control; format: functional; parameters: scale not given: the % may be the effect or the level left
# Outline: (§1)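 PC12 cells at 1×10^4/well in RPMI with 10% FBS and penicillin/streptomycin, 24 h at 37 °C, 5% CO2. Test samples (1, 5, 10, 50 µM; ≤0.5% DMSO) for 6 h, PBS wash, then H2O2 150 µM for 18 h. Loaded with 10 µM DCFH-DA for 30 min at 37 °C in the dark, washed twice. DCF fluorescence read at ex 485/em 528 nm as % of untreated control. Three independent experiments, mean ± SEM.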
# [2] = tested on: SH-SY5Y; assay: Inhibition of amyloid beta (1 to 42) (unknown origin)-induced cell death in human SH-SY5Y cells assessed as cell viability at 10 uM preincubated for 3 hrs followed by amyloid beta (1 to 42) addition measured after 24 hrs by MTT assay relative to control; format: functional; settings: read-out: Activity
# Outline: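 SH-SY5Y cells grown in DMEM with 10% FBS, 1% L-glutamine and antibiotics, seeded at 5×10^3/well. Pretreated 3 h with compound (10 or 50 µM), then Aβ1-42 10 µM added for 24 h. MTT, formazan dissolved in DMSO, A570. Viability as blank-corrected % of untreated control; three independent experiments, mean ± SEM.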
# [3] = Metal chelating activity assessed as compound-Cu2+ complex formation at 20 uM after 30 mins by UV-visible spectrophotometric analysis
# Outline: (§2)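 Compound (final 20 µM in methanol) mixed with metal salt (CuCl2, FeSO4, ZnCl2, AlCl3, MgCl2 or CaCl2, final 20 µM in methanol). After 30 min at room temperature, UV spectra recorded from 200 to 500 nm in 1-cm quartz cells on a dual-beam spectrophotometer.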
# [4] = target: Amyloid-beta precursor protein (Homo sapiens) (UniProt P05067); assay: Potency index, ratio of compound effect to donepezil effect for inhibition of amyloid beta (1 to 42) (unknown origin) self-induced aggregation at 100 uM
# [5] = target: Amyloid-beta precursor protein (Homo sapiens) (UniProt P05067); assay: Potency index, ratio of compound effect to rifampicin effect for inhibition of amyloid beta (1 to 42) (unknown origin) self-induced aggregation at 100 uM
# [6] = tested on: PC-12; assay: Inhibition of H2O2-induced ROS generation in rat PC12 cells assessed as intracellular ROS level at 1 uM preincubated for 6 hrs followed by H2O2 addition measured after 18 hrs by DCFH-DA staining based fluorimetric method relative to control; format: functional; parameters: scale not given: the % may be the effect or the level left; outline: as §1
# [7] = Metal chelating activity assessed as compound-Fe2+ complex formation at 20 uM after 30 mins by UV-visible spectrophotometric analysis; outline: as §2
# [8] = tested on: PC-12; assay: Inhibition of H2O2-induced ROS generation in rat PC12 cells assessed as intracellular ROS level at 50 uM preincubated for 6 hrs followed by H2O2 addition measured after 18 hrs by DCFH-DA staining based fluorimetric method relative to control; format: functional; parameters: scale not given: the % may be the effect or the level left; outline: as §1
# [9] = Metal chelating activity assessed as mole fraction of compound required to show 2:1 stoichiometry for compound-Cu2+ complex at 40 uM after 30 mins by UV titration method
# Outline: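 Molar ratio method: 2.5 mL of 40 µM ligand in methanol titrated with CuCl2 (1000 µM in methanol) in 0.01 mL steps. Absorbance at 365 nm plotted against mole fraction; stoichiometry read from where the two straight lines cross.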
# Chain of Amyloid-beta precursor protein (Homo sapiens) (P05067 whole entry): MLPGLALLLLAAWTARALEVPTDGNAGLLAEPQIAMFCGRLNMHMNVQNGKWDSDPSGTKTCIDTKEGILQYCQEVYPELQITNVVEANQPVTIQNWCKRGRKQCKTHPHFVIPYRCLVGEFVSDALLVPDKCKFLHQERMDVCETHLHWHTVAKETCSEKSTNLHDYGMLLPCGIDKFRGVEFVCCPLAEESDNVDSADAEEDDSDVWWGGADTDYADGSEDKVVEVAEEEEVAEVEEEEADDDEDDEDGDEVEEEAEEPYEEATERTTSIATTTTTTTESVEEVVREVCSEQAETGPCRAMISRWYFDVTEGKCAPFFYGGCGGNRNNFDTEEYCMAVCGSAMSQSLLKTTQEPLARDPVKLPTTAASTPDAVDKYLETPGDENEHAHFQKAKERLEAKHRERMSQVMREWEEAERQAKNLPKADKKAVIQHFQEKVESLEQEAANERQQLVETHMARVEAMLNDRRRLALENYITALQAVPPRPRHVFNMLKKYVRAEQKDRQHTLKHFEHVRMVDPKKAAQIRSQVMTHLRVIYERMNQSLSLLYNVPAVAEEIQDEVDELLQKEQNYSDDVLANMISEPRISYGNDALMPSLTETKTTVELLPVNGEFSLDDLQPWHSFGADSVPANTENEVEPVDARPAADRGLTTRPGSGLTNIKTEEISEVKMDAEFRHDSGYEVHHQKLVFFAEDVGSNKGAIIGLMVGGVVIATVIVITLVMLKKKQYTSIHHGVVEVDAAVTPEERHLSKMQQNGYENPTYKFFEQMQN
compound,measurement,setting,value
COc1ccc(-c2cc3ccc(OCCCn4cc(CNC(=O)CCCCC5CCSS5)nn4)cc3oc2=O)cc1OC (centres undefined),Activity,[1],43.04%
same,viability at 10 µM,[2],64.7%
same,Activity,[3],Active
same,Ratio,[4],2
same,Ratio,[5],2
same,Activity,[6],88.84%
same,Activity,[7],Active
same,Activity,[8],91.6%
same,Activity,[9],0.5 molar ratio
